Columns and labels:
Assay type in all cases: functional
[1] = species: Rattus norvegicus; assay: The compound was tested for 30% reduction in mean arterial blood pressure(MAP)
Procedure, shortened: (§1)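 Conscious SHR with an arterial catheter exteriorized at the nape, held in Bollman restraint cages after a 60-min postsurgical recovery. Only rats with MAP >150 mmHg were used. Single oral gavage dose in distilled water (range 0.003-20 mg/kg), pressure monitored continuously for 4 h by transducer. Maximal % change from predrug MAP over 240 min, N ≥ six rats. ED30 from regression over the linear part of the dose-response, with 95% confidence limits.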

[2] = tested on: Rattus norvegicus; assay: Maximal change in rat mean arterial blood pressure after 20 mg/kg p.o.; conditions: route oral; procedure, shortened: as §1
[3] = tested on: Rattus norvegicus; assay: The compound was tested for antihypertensive activity measured as maximal change in mean arterial blood pressure(MAP), after oral administration of 1 mg/kg of the compound.; procedure, shortened: as §1
[4] = species: Oryctolagus cuniculus; assay: The compound was tested for increase in [86Rb+] efflux in rabbit isolated mesenteric artery over basal rate at a concentration of 10 uM
Procedure, shortened: (§2)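 Vessel rings from freshly killed rabbits, held on steel wires in physiological buffer at 37 °C gassed with 95% O2/5% CO2. Rings loaded with 86Rb (4-5 μCi/mL) for 3-4 h, then moved in pairs through 4 mL buffer tubes every 10 min. Basal efflux taken over 30-40 min, followed by test compound in about five vials, then compound-free washout for 10-20 min. Efflux aliquots and overnight-digested tissue counted by liquid scintillation.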

[5] = species: Oryctolagus cuniculus; assay: The compound was tested for increase in [86Rb+] efflux in rabbit isolated mesenteric artery over basal rate at a concentration of 1 uM.; procedure, shortened: as §2
[6] = species: Oryctolagus cuniculus; assay: The compound was tested for increase in [86Rb+] efflux in rabbit isolated mesenteric artery over basal rate at a concentration of 100 uM; procedure, shortened: as §2
[7] = species: Oryctolagus cuniculus; assay: The compound was tested for increase in [86Rb+] efflux in rabbit isolated mesenteric artery over basal rate at a concentration of 30 uM.; procedure, shortened: as §2
[8] = species: Oryctolagus cuniculus; assay: The compound was tested for increase in [86Rb+] efflux in rabbit isolated mesenteric artery over basal rate at a concentration of 30 uM; procedure, shortened: as §2
[9] = tested on: Rattus norvegicus; assay: The compound was tested for antihypertensive activity measured as maximal change in mean arterial blood pressure(MAP), after oral administration of 20 mg/kg of the compound.; procedure, shortened: as §1
[10] = species: Oryctolagus cuniculus; assay: The compound was tested for increase in [86Rb+] efflux in rabbit isolated mesenteric artery over basal rate at a concentration of 100 uM.; procedure, shortened: as §2
[11] = species: Oryctolagus cuniculus; assay: The compound was tested for increase in [86Rb+] efflux in rabbit isolated mesenteric artery over basal rate at a concentration of 10 uM.; procedure, shortened: as §2
[12] = species: Oryctolagus cuniculus; assay: The compound was tested for increase in [86Rb+] efflux in rabbit isolated mesenteric artery over basal rate at a concentration of 3 uM; procedure, shortened: as §2
[13] = species: Oryctolagus cuniculus; assay: The compound was tested for increase in [86Rb+] efflux in rabbit isolated mesenteric artery over basal rate at a concentration of 3 uM.; procedure, shortened: as §2
[14] = Rattus norvegicus, Arterial blood, read-out: ED30

With `CC1(C)Oc2cc([N+](=O)[O-])sc2[C@@H](N2Cc3ccccc3C2=O)[C@@H]1O` the ED30 [1, 14] was 0.22 mg/kg, the Change [2] was -61% and the Change [3] was -58%.

`CC1(C)C=C(n2ccccc2=O)c2sc([N+](=O)[O-])cc2O1` gave a Change [2] of -14%.

`CC1(C)Oc2cc([N+](=O)[O-])sc2[C@@H](N2CCCCC2=O)[C@@H]1O` (stereo in doubt; 40) was tested, and the ED30 [1] was 1.9 mg/kg, the Increase [4] was 19% and the Increase [5] was 2%. It also gave a Change ([3]; 1 mg/kg) of -19%, an Increase [6] of 19% and an Increase [7] of 11%.

Compound `CC(=O)c1cc2c(s1)[C@@H](N1CCCCC1=O)[C@H](O)C(C)(C)O2` has an ED30 [1, 14] of 0.09 mg/kg, an Increase [4] of 13% and a Change [2] of -67%. For the same compound, the Increase [8] was 38% and the Increase [6] was 26%.

Work on `CC1(C)Oc2ccsc2[C@@H](N2CCCC2=O)[C@@H]1O` yielded an ED30 [1, 14] of 5.03 mg/kg, an Increase [4] of 0% and a Change [2] of -55%. The Increase [6] was 25% and the Increase [7] was 8%.

`CC1(C)Oc2ccsc2[C@@H](N2CCCCC2)[C@@H]1O` was tested, and the Change [2] was -6% and the Increase [6] was 0%.

Work on `CC1(C)Oc2cc(Br)sc2[C@@H](N2CCCCC2=O)[C@@H]1O` yielded a Change [2] of -64% and an Increase [8] of 42%.

For `Cc1cc2c(s1)[C@@H](N1CCCC1=O)[C@H](O)C(C)(C)O2`, the Change [2] was -28%.

In the case of `CNC(=O)c1cc2c(s1)[C@@H](N1CCCCC1=O)[C@H](O)C(C)(C)O2.O`, the Change [9] was -29% and the Increase [10] was 25%.

In the case of `CC1(C)Oc2cc(C#N)sc2[C@@H](N2CCCC2=O)[C@@H]1O`, the ED30 [1, 14] was 0.07 mg/kg and the Change [2] was -67%.

For `CC1(C)Oc2cc([N+](=O)[O-])sc2[C@@H](N2CCCCC2=O)[C@@H]1O` (stereo in doubt; 41), the ED30 [1] was 0.013 mg/kg, the Increase [11] was 80% and the Increase [5] was 26%. The Increase [12] was 66%, the Change ([3]; 1 mg/kg) was -63% and the Increase [7] was 91%. It also gave an Increase [10] of 53%.

With `CC1(C)Oc2cc(Br)sc2[C@@H](N2CCCC2=O)[C@@H]1O` the Increase [4] was 65%, the Change [2] was -43% and the Increase [8] was 64%. For the same compound, the Change [3] was -3% and the Increase [6] was 90%.

With `CC1(C)Oc2cc([N+](=O)[O-])sc2[C@@H](N2CC(=O)NCC2=O)[C@@H]1O` the Change [9] was -4% and the Increase [6] was 0%.

For `CC1(C)Oc2cc([N+](=O)[O-])sc2[C@@H](N2CCCCCC2=O)[C@@H]1O`, the Change [9] was -34% and the Increase [8] was 25%.

For `CC1(C)Oc2cc(C(N)=O)sc2[C@@H](N2CCCCC2=O)[C@@H]1O`, the ED30 [1, 14] was 0.2 mg/kg, the Increase [4] was 73% and the Change [2] was -68%. It also gave an Increase [6] of 92% and an Increase [7] of 75%.

`CC(=O)c1cc2c(s1)[C@@H](N1CCCC1=O)[C@H](O)C(C)(C)O2` gave an ED30 [1, 14] of 0.2 mg/kg, an Increase [4] of 37% and a Change [2] of -62%. The Increase [8] was 40% and the Increase [6] was 57%.

For `CC1(C)Oc2cc([N+](=O)[O-])sc2[C@@H](N2CCCCC2=O)[C@@H]1O` (stereo in doubt; 32), the ED30 [1] was 0.015 mg/kg, the Increase [4] was 56% and the Change [2] was -65%. For the same compound, the Increase [8] was 60% and the Increase [13] was 41%.

`CC1(C)Oc2cc(C(=O)O)sc2[C@@H](N2CCCCC2=O)[C@@H]1O` showed a Change [9] of -9%.
